# Test results from the M2OR odorant receptor database.
# Key:
# Settings in all cases: stereoisomer not certain
# UniProt L7MU75 = target: T1, UniProt L7MU75
# T1 sequence (whole entry): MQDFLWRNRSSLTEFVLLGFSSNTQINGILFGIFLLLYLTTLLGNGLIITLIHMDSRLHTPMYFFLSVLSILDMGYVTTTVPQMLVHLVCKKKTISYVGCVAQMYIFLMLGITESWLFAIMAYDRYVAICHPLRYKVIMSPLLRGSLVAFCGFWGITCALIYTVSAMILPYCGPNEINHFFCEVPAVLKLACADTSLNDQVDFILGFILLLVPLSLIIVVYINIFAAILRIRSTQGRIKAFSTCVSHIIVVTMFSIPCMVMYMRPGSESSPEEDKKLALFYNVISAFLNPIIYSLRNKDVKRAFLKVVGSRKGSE
# Outline: (§1)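 Transient luciferase assays in mammalian cell lines were common, though methods varied by source. The values come from published papers and their supplementary material, with extra details from the original authors when needed. Responsive refers to a measured signal the original authors judged statistically different from baseline, and non-responsive (inactive) to the remainder.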
# UniProt L7N210 = target: T2, UniProt L7N210
# T2 sequence (whole entry): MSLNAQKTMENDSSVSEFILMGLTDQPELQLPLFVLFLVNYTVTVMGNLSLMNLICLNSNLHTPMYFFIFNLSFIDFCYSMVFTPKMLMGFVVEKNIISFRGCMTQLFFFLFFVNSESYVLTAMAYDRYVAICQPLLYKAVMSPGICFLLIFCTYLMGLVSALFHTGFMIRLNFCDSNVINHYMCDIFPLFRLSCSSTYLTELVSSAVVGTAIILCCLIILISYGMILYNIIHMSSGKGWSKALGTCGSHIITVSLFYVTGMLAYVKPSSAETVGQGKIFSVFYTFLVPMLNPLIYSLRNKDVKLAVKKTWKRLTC
# Outline: as §1
# UniProt Q3KPB0 = target: T3, UniProt Q3KPB0
# T3 sequence (whole entry): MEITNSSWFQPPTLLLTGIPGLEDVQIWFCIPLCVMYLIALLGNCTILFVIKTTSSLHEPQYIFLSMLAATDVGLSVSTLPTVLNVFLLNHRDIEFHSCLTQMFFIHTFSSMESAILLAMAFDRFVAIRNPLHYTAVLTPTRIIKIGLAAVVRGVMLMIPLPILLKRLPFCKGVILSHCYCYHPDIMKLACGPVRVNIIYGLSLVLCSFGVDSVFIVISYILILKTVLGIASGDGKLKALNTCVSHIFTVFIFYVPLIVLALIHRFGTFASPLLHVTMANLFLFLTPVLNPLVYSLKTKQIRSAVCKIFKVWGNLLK
# Outline: as §1
# UniProt Q3U0P3 = target: T4, UniProt Q3U0P3
# T4 sequence (whole entry): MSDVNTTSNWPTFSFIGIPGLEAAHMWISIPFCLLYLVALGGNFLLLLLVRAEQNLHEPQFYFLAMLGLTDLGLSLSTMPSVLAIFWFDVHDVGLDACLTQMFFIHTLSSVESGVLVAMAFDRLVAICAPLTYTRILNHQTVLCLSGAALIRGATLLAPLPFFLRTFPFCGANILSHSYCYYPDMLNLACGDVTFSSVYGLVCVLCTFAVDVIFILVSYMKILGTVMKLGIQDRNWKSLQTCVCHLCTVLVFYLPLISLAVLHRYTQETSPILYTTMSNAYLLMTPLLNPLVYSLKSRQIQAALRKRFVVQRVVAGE
# Outline: as §1
# UniProt Q7TQU8 = target: T5, UniProt Q7TQU8
# T5 sequence (whole entry): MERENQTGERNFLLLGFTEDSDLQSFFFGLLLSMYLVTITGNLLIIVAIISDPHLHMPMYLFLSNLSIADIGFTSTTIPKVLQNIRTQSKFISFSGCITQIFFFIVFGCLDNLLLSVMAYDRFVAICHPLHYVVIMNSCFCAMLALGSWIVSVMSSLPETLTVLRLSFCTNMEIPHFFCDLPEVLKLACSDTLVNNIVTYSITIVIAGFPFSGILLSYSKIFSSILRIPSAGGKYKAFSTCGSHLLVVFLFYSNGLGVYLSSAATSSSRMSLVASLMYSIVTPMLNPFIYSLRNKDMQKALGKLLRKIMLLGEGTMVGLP
# Outline: as §1
# UniProt Q7TQV4 = target: T6, UniProt Q7TQV4
# T6 sequence (whole entry): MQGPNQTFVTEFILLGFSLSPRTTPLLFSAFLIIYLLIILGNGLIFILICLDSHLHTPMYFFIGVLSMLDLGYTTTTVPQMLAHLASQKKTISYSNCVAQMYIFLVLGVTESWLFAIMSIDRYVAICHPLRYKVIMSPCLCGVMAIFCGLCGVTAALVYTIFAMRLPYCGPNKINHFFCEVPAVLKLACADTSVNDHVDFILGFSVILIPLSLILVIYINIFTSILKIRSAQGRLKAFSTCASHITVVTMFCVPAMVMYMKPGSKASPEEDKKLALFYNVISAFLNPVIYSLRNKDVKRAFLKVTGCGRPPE
# Outline: as §1
# UniProt Q7TR71 = target: T7, UniProt Q7TR71
# T7 sequence (whole entry): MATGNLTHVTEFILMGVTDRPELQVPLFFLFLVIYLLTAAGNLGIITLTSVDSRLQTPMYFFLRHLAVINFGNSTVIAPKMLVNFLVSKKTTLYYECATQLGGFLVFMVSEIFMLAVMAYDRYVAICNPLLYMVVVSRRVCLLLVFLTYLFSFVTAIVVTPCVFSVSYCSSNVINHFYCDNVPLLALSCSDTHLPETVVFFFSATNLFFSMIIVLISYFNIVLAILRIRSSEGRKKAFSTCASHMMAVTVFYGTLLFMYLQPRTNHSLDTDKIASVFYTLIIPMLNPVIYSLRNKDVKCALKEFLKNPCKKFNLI
# Outline: as §1
# UniProt Q7TR79 = target: T8, UniProt Q7TR79
# T8 sequence (whole entry): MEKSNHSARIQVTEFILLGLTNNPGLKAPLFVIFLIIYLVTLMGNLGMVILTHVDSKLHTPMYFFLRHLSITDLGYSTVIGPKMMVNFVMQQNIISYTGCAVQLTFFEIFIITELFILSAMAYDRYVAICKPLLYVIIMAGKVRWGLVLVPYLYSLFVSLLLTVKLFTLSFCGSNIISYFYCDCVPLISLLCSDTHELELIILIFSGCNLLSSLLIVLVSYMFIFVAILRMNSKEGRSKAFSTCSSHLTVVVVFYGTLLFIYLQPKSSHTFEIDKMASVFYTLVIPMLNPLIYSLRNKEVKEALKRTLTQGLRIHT
# Outline: as §1
# UniProt Q7TRA3 = target: T9, UniProt Q7TRA3
# T9 sequence (whole entry): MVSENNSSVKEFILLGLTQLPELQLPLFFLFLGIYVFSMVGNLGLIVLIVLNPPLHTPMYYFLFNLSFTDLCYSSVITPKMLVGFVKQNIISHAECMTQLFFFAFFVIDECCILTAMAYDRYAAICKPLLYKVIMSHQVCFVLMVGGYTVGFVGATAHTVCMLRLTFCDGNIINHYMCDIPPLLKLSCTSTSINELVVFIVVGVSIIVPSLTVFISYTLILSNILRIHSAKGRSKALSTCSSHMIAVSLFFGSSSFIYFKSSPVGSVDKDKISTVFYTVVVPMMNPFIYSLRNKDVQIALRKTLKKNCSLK
# Outline: as §1
# UniProt Q7TRE4 = target: T10, UniProt Q7TRE4
# T10 sequence (whole entry): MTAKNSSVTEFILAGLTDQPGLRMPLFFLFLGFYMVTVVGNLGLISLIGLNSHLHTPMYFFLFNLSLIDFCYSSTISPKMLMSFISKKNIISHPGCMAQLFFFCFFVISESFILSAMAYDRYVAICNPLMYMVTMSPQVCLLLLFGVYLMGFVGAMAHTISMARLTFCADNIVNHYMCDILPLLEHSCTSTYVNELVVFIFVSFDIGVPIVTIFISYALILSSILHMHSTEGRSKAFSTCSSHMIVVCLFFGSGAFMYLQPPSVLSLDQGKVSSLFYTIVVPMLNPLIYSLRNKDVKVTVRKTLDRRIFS
# Outline: as §1
# UniProt L7N0P5 = target: T11, UniProt L7N0P5
# T11 sequence (whole entry): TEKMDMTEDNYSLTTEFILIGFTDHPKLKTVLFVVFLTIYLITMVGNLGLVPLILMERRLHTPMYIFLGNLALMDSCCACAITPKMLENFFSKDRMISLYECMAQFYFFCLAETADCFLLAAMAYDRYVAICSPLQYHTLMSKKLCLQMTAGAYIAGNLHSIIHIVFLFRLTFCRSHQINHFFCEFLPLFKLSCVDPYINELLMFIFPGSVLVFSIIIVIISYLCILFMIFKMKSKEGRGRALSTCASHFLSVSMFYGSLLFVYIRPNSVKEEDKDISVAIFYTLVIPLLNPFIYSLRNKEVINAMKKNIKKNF
# Outline: as §1
# UniProt Q7TRN9 = target: T12, UniProt Q7TRN9
# T12 sequence (whole entry): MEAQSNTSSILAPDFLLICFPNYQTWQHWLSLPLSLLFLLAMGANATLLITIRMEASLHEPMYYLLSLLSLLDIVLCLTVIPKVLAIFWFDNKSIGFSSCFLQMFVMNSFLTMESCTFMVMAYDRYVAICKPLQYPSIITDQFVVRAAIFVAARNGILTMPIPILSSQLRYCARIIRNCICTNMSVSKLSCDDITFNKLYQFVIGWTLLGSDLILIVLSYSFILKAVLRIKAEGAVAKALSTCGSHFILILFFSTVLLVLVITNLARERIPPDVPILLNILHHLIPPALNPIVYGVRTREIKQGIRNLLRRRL
# Outline: as §1
# 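Note: active if original authors judged signal statistically different from baseline.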
SMILES,odorant receptor agonist call (UniProt L7MU75),odorant receptor agonist call (UniProt L7N210),odorant receptor agonist call (UniProt Q3KPB0),odorant receptor agonist call (UniProt Q3U0P3),odorant receptor agonist call (UniProt Q7TQU8),odorant receptor agonist call (UniProt Q7TQV4),odorant receptor agonist call (UniProt Q7TR71),odorant receptor agonist call (UniProt Q7TR79),odorant receptor agonist call (UniProt Q7TRA3),odorant receptor agonist call (UniProt Q7TRE4),odorant receptor agonist call (UniProt L7N0P5),odorant receptor agonist call (UniProt Q7TRN9)
CCCCCCOC(C)=O,inactive,inactive,inactive,inactive,inactive,inactive,inactive,inactive,inactive,inactive,,
CC(C)C12CCC(C)(CC1)O2,inactive,,,,,,,,,,,
CC(=O)OCc1ccccc1,inactive,inactive,inactive,inactive,inactive,inactive,inactive,inactive,inactive,inactive,,
CCc1nccnc1CC,inactive,inactive,inactive,inactive,inactive,,,inactive,,,active,
CCCCCCCO,inactive,inactive,inactive,inactive,inactive,inactive,inactive,inactive,inactive,inactive,,inactive
CCOC(=O)CC(C)C,inactive,inactive,inactive,inactive,inactive,,,inactive,,,,
CCC(=O)C(=O)CC,inactive,inactive,inactive,inactive,inactive,inactive,inactive,inactive,inactive,inactive,,
CCc1ccc(O)cc1,inactive,active,inactive,inactive,inactive,,,inactive,,,,
C=CCOC(=O)CCCCCC,inactive,inactive,inactive,inactive,inactive,inactive,inactive,inactive,inactive,inactive,,
CC(C)=CCCC(C)=CCO,inactive,inactive,inactive,inactive,inactive,inactive,inactive,inactive,inactive,inactive,,
CCCC(=O)C(C)=O,inactive,inactive,inactive,inactive,inactive,inactive,inactive,inactive,inactive,inactive,,
CCCCC(=O)CC,inactive,inactive,inactive,inactive,inactive,inactive,inactive,inactive,inactive,inactive,,
CCCCCC1=C(C)CCC1=O,inactive,inactive,inactive,inactive,inactive,inactive,inactive,inactive,inactive,inactive,,
C=C(C)C1CCC(C)C(O)C1 (configuration not stated),inactive,inactive,inactive,inactive,inactive,,,inactive,,,,
COc1cc(C(=O)O)ccc1O,inactive,inactive,inactive,inactive,inactive,inactive,inactive,inactive,inactive,inactive,,
